Apaf1 activ: activators of human Apaf-1 apoptosome; AID 489031; Apaf-1 apoptosome caspase-3 activation, DEVD-Rh110 fluorescence; hits give low values; 330,000 compounds, 0.31% hits; O14727; activity change, negative = activation, % at 20 µM;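 active means activity change at or below -40% at 20 µM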
Target sequence (O14727 whole entry, looked up): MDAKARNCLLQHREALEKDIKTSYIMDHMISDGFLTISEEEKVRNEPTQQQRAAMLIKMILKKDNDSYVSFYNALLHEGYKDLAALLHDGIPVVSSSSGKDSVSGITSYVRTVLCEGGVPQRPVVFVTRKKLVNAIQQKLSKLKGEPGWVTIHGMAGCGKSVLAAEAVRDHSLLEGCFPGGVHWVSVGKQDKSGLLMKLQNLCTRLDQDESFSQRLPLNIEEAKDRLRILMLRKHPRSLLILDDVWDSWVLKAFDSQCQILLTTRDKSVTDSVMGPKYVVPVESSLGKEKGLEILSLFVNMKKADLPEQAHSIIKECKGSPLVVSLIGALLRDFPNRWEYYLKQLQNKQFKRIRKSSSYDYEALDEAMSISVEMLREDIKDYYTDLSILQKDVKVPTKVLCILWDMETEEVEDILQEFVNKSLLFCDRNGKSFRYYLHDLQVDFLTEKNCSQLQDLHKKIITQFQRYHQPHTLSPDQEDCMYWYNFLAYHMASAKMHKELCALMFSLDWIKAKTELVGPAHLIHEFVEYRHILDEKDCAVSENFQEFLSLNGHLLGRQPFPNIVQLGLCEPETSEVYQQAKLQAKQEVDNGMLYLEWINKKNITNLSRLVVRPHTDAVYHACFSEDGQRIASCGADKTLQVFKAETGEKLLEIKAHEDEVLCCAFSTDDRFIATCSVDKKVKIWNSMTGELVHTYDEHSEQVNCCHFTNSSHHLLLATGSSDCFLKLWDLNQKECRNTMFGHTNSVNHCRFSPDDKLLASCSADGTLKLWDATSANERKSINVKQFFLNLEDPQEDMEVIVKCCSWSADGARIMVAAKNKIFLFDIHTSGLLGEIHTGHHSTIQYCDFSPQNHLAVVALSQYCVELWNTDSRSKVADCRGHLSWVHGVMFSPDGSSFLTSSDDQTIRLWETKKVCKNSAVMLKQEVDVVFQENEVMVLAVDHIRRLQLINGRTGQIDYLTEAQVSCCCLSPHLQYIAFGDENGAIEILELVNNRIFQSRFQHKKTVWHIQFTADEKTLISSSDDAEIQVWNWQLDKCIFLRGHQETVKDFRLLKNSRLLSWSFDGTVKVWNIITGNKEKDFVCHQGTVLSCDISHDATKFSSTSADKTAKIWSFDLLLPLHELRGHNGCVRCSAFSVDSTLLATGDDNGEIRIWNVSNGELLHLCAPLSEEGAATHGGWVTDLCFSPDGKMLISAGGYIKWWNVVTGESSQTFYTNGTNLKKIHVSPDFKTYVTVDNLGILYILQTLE
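system = biochemical Apaf-1 apoptosome reconstitution | buffer or medium = 20 mM HEPES pH 7.5 with CHAPS, BSA | also added = dATP and cytochrome c as apoptosome triggers, (Z-DEVD)2-Rh110 substrate | incubation = 30 min compound preincubation and 50 min reaction, both room temperature | measured by = fluorescence, 540 nm emission, 480 nm excitation | read-out basis = Caspase-3 cleavage activity downstream of Apaf-1 activation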
Rh110 interf act: counter-screen for Apaf-1 activators: fluorescence interference. AID 504616. shares compounds with Apaf1 activ. 980 tested, under 10 active. fluorescence interference (activity change), % at 20 µM, hits read low. Rh110 fluorescence interference, quenched caspase reaction, Ex480/Em540;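 active means mean activity change at or below -40% when tested at 20 µM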
Apaf-1 act conf: Apaf-1 (human) activation, single-dose confirmed. activity change, negative = activation, % at 20 µM. shares compounds with Apaf1 activ. AID 504617. 980 compounds, 5% hits. reconstituted apoptosome caspase-3 activity, DEVD-Rh110 fluorescence; hits give low values;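 active means mean activity change at or below -40%, meaning activation of 40% or more, at 20 µM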
The depositor's hits bear a star. The list is a sample of the results.

`COc1cccc(-c2sc3ccc(OC)cc3c2-c2ccc(OCCN3CCCC3)cc2)c1` gave Apaf1 activ 69.9.
Screening C#CCOCCOCCOCCNc1nc(N2CCN(C(=O)CCCCCCCCCCNC(=O)[C@H](CCCCN)n3cc(C)nn3)CC2)nc(N2CCN(C(=O)CCCCCCCCCCNC(=O)[C@@H]([C@H](C)CC)n3cc(CCCCCN)nn3)CC2)n1 returned Apaf1 activ 81.5.
Screening O=[N+]([O-])c1cccnc1SCc1ccccc1 returned Apaf1 activ -514.3*, Rh110 interf act 9.7 and Apaf-1 act conf 8.7.
`N#Cc1c(NCCO)nc(NCc2ccccc2)c2c1CCN(Cc1ccccc1)C2` gave Apaf1 activ 60.0.
Nc1cc(N2CCCC2)c(Cl)cc1[N+](=O)[O-] was read as Apaf1 activ 42.6.
For CC1=CC(C)(C)NC(=S)N1C(C)c1ccccc1 (centres undefined) the results were Apaf1 activ -56.1*, Rh110 interf act -1.4 and Apaf-1 act conf 15.6.
Cc1ccc(-c2ccc(/C=N\NC(=O)C3C(=O)NCC3c3ccccc3)o2)cc1Cl (centres undefined) was read as Apaf1 activ 42.7.
`C#CCOCCOCCOCCNc1nc(N2CCN(C(=O)CCCCCCCCCCNC(=O)[C@H]([C@@H](C)CC)n3cc(CCCCCN)nn3)CC2)nc(N2CCN(C(=O)CCCCCCCCCCNC(=O)[C@H](CO)n3cc(CCCCCN)nn3)CC2)n1` gave Apaf1 activ 71.3.
For O=c1[nH]c(=O)c2nc3c4ccccc4c4ccccc4c3nc2[nH]1 the results were Apaf1 activ -42.7*, Rh110 interf act 5.9 and Apaf-1 act conf -18.6.
For Cc1cc(O)c2c(c1O)C(=O)[C@]13C(=C2O)C(=O)[C@@H]2[C@@H](O)[C@H]1[C@@H]1[C@H](O)[C@H]3C(=O)C3=C(O)c4c(O)cc(C)c(O)c4C(=O)[C@]312 the results were Apaf1 activ 68.5.
CN1CCN(c2ccc(NC(=O)c3cc(S(N)(=O)=O)ccc3N3CCOCC3)cc2)CC1 was read as Apaf1 activ 40.2.
Screening S=c1[nH]c2cc(Cl)c3cccnc3c2o1 returned Apaf1 activ 46.2.
For C#CCOCCOCCOCCNc1nc(N2CCN(C(=O)CCCCCCCCCCNC(=O)[C@H](CCCCN)n3cc(CCO)nn3)CC2)nc(N2CCN(C(=O)CCCCCCCCCCNC(=O)[C@H](CCCCN)n3cc(CCO)nn3)CC2)n1 the results were Apaf1 activ 64.0.
For Cc1ccc(S(=O)(=O)N(C)C)cc1NC(=S)Nc1cccc2ccccc12 the results were Apaf1 activ 93.2.
For CCc1ccc2nc(N(CCCN(C)C)C(=O)c3ccc(S(=O)(=O)N(C)C4CCCCC4)cc3)sc2c1 the results were Apaf1 activ 53.6.
For C/C(CCN1CCc2nc(-c3ccccc3)c(-c3ccccc3)cc2C1)=N\OC[C@@H](C)[C@H](OCc1ccccc1)C(C)C the results were Apaf1 activ 46.7.
Screening Cc1ccc(N(C)S(=O)(=O)c2cccc(C(=O)Nc3ccc(C)cn3)c2)cc1 returned Apaf1 activ 44.7.
Screening FC(F)(F)c1cc(CCN2CCNC[C@@H]2c2ccccc2)cc(C(F)(F)F)c1 returned Apaf1 activ 60.6.
For COC(=O)CCC(=O)OC1(C)C(=O)C=C2C=C(C3CC3)N(C3CCCCC3)C=C2C1=O (centres undefined) the results were Apaf1 activ 62.4.
Screening Cc1ccc(C)c(-n2ccnc2SCC(=O)O)c1 returned Apaf1 activ -464.7*, Rh110 interf act -10.9 and Apaf-1 act conf 8.3.
CC(=O)c1cccc(CN2CCN(C3CCCC3)C(CCO)C2)c1 (centres undefined) was read as Apaf1 activ -300.2*, Rh110 interf act -2.1 and Apaf-1 act conf 11.8.
For CC1CCCCC1NC(=O)Cn1nnc2ccccc2c1=O (centres undefined) the results were Apaf1 activ -197.9*, Rh110 interf act 8.2 and Apaf-1 act conf 23.6.
For C#CCOCCOCCOCCNc1nc(N2CCN(C(=O)CCCCCCCCCCNC(=O)Cn3cc(C[C@@H](C)O)nn3)CC2)nc(N2CCN(C(=O)CCCCCCCCCCNC(=O)[C@H](CCCN=C(N)N)n3cc(C[C@@H](C)CC)nn3)CC2)n1 the results were Apaf1 activ 62.0.
`O=C(NCC(c1ccco1)N1CCN(c2ccc(F)cc2)CC1)c1ccc2c(c1)OCO2` (centres undefined) gave Apaf1 activ -155.2*, Rh110 interf act -2.5 and Apaf-1 act conf 16.2.
Screening COc1ccc(CNC(=O)c2c(N)n(CCCN3CCOCC3)c3nc4ccccc4nc23)cc1 returned Apaf1 activ 87.3.
Screening Cc1cc(C)n2nc(C(=O)N3CCCC(CNS(=O)(=O)c4cccs4)C3)cc2n1 (centres undefined) returned Apaf1 activ -393.9*, Rh110 interf act 3.9 and Apaf-1 act conf 12.6.
For CCc1ccc(S(=O)(=O)/N=C2\C=C(Nc3ccc(C(=O)O)cc3)C(=O)c3ccccc32)cc1 the results were Apaf1 activ 96.4.
For Oc1ccc(N=Cc2ccc(-c3cccs3)s2)cc1 the results were Apaf1 activ 95.8.
Cc1cc(SCC2=NNC(=O)C2)c(Cl)cc1Cl was read as Apaf1 activ 47.1.
CN(C)C(=O)c1ccc(NC(=O)COc2cccc(Oc3ccccc3)c2)cc1 was read as Apaf1 activ 61.1.
`Cc1c(C(=O)Nc2ccncc2)sc2nc(-c3ccc(F)cc3)cn12` gave Apaf1 activ -43.8*, Rh110 interf act 7.4 and Apaf-1 act conf -27.1.
For Oc1cccc2c(NC(=S)Nc3ccc(SC(F)F)cc3)cccc12 the results were Apaf1 activ 53.2.
COc1ccc(CNc2ccc3cn[nH]c3c2)c(OC)c1OC was read as Apaf1 activ 46.2.
Screening C=CCn1c(SCC(=O)Nc2sccc2C(N)=O)nc2sc(CC)cc2c1=O returned Apaf1 activ 42.1.
`COC(=O)c1c(N)n(CCCN2CCOCC2)c2nc3ccccc3nc12` gave Apaf1 activ -71.9*, Rh110 interf act 2.0 and Apaf-1 act conf 13.5.
Screening CCNc1ccccc1CP(=O)(c1ccccc1)c1ccccc1O (centres undefined) returned Apaf1 activ 86.5.
COc1ccc(C(=O)n2nc(-c3ccccc3)nc2N)cc1OC was read as Apaf1 activ -363.1*, Rh110 interf act -5.8 and Apaf-1 act conf 9.8.
`Nc1c(C(=O)NCc2ccccc2)c2nc3ccccc3nc2n1CCCN1CCOCC1` gave Apaf1 activ 49.4.
Screening Cc1[nH]n(-c2ccccc2)c(=O)c1/C=N/NC(=O)c1cccc([N+](=O)[O-])c1 returned Apaf1 activ 55.7.
`CCC[C@@H](CN1CCC[C@H]1CN1C(N)=NC[C@@H]1Cc1ccccc1)N1C[C@@H]([C@H](C)CC)N(CCc2ccc(Cl)c(Cl)c2)C1=N` gave Apaf1 activ 67.4.
Screening CCN1/C(=C/C=C/c2sc3ccccc3[n+]2CC)Sc2ccccc21 returned Apaf1 activ 89.8.
Screening Cc1ccccc1OCCNc1cc(N2CC(C)NC(C)C2)ccc1[N+](=O)[O-] (centres undefined) returned Apaf1 activ 56.5.
Cc1[nH]c(=O)[nH]c(=O)c1S(=O)(=O)Nc1ccc(F)cc1F was read as Apaf1 activ -264.5*, Rh110 interf act 4.3 and Apaf-1 act conf 6.6.
For CC1=NN(c2ccccc2)C(=O)/C1=C/c1ccc(-c2ccc(C)c(C(=O)O)c2)o1 the results were Apaf1 activ 68.2.
For C=CCNC(=O)c1c(N)n(-c2cccc(S(N)(=O)=O)c2)c2nc3ccccc3nc12 the results were Apaf1 activ 60.9.
C#CCOCCOCCOCCNc1nc(N2CCN(C(=O)CCCCCCCCCCNC(=O)[C@H](CCCCN)n3cc(C[C@@H](C)CC)nn3)CC2)nc(N2CCN(C(=O)CCCCCCCCCCNC(=O)[C@@H]([C@H](C)O)n3cc(C)nn3)CC2)n1 was read as Apaf1 activ 57.5.
`CC(=O)c1ccc(NC(=S)Nc2cccc3cnccc23)cc1` gave Apaf1 activ 96.3.
For CC(=O)Nc1cccc(NC(=S)Nc2cccc3ccccc23)c1 the results were Apaf1 activ 96.9.
Screening COc1ccc(C(=O)Nc2ccc(/C(C)=N/NC(=O)c3ccccc3O)cc2)cc1OC returned Apaf1 activ -176.0*, Rh110 interf act -0.5 and Apaf-1 act conf 10.4.

Screens: PubChem BioAssay, Sanford-Burnham Center for Chemical Genomics
